Source: ChEMBL document CHEMBL4017509, “A Dual Modulator of Farnesoid X Receptor and Soluble Epoxide Hydrolase To Counter Nonalcoholic Steatohepatitis” (J Med Chem, 2017)
Calls of active or inactive are those of the source. The rule behind the calls is not given here.

Columns and labels:
Bile acid receptor = target: T1, Bile acid receptor (Homo sapiens, UniProt Q96RI1); experiment: Transactivation of human FXR expressed in human HeLa cells co-expressing BSEP after 24 hrs by dual-glo luciferase reporter gene assay; format: cell-based
T1 sequence (Q96RI1 whole entry): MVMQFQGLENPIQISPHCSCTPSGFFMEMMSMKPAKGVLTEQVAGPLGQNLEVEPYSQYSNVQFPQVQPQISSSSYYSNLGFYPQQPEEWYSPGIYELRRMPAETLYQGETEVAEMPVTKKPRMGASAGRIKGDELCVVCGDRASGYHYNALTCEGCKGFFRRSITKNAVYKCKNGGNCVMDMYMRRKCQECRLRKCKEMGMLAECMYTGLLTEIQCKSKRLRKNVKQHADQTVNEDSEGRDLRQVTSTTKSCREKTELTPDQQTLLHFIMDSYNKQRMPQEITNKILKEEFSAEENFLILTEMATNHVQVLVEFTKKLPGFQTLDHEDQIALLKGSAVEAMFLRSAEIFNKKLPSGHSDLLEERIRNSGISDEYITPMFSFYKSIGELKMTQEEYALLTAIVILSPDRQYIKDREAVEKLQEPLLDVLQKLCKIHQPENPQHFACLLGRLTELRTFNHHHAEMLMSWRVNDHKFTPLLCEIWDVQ
In short: (§1)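 HeLa cells in DMEM/10% FCS at 37 °C, 5% CO2; switched to 0.5% charcoal-stripped FCS before calcium phosphate co-transfection with pcDNA3-hFXR, pSG5-hRXR, BSEP promoter–firefly luciferase reporter and pRL-SV40 renilla. Compound in 0.1% DMSO, phenol red-free medium, 24 h.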

[1] = target: T2, Bile acid receptor (Homo sapiens) (UniProt Q96RI1); experiment: Transactivation of human FXR expressed in human HeLa cells co-expressing BSEP at 50 uM after 24 hrs by dual-glo luciferase reporter gene assay relative to GW4064; format: cell-based; in short: as §1
T2 sequence (whole entry): T1 sequence (Q96RI1 whole entry)

[2] = target: T3, Bifunctional epoxide hydrolase 2 (Homo sapiens) (UniProt P34913); experiment: Inhibition of recombinant human sEH at 50 uM using PHOME as substrate preincubated for 30 mins followed by substrate addition measured for 30 mins by fluorescence photometric method
T3 sequence (whole entry): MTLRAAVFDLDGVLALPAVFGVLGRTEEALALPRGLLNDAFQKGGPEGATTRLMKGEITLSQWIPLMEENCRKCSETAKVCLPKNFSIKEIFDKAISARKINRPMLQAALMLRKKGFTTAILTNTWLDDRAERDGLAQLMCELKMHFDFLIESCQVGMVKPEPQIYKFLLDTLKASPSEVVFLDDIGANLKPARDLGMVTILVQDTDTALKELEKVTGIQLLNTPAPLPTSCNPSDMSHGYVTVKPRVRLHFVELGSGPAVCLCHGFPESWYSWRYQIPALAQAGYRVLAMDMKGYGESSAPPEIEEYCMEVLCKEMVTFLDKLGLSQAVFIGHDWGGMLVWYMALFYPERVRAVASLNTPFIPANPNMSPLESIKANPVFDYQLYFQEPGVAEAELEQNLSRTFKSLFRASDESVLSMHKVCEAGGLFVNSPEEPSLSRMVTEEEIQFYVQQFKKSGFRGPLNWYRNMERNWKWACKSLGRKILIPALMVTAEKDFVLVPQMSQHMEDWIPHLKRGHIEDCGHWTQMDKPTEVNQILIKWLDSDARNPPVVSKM
In short: (§2)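 Recombinant human sEH in Bis-Tris buffer pH 7, 0.1 mg/mL BSA, 0.01% Triton X-100 (final), preincubated 30 min at room temperature with compound (1% DMSO final). PHOME added at 50 μM final; 6-methoxynaphthaldehyde fluorescence read each minute for 30 min.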

[3] = target: T4, Bifunctional epoxide hydrolase 2 (Homo sapiens, UniProt P34913); experiment: Inhibition of recombinant human sEH using PHOME as substrate preincubated for 30 mins followed by substrate addition measured for 30 mins by fluorescence photometric method; in short: as §2
T4 sequence (P34913 whole entry): T3 sequence (whole entry)

Liver = experiment: Drug level in Sprague-Dawley rat liver microsomes treated with 4-(tert-Butyl)-N-(2-chloro-4-(methylsulfonamido)benzyl)-benzamide at 10 uM preincubated with NADPH regenerating system for 5 mins followed by addition of liver microsomes by LC-MS/MS method; format: ADME, microsome
[4] = target: T3, Bifunctional epoxide hydrolase 2 (Homo sapiens); experiment: Inhibition of sEH in human HepG2 cells assessed as NF-kappaB mRNA expression at 1 uM after 8 to 16 hrs by SYBR green based qRT-PCR analysis relative to DMSO control; format: cell-based
In short: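 HepG2 cells treated with compound or 0.1% DMSO vehicle; NF-κB mRNA quantified by SYBR Green qRT-PCR, comparative ΔΔCt with GAPDH reference; expressed as % of vehicle (100%).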

inhibition [2] [%] | IC50 ([3]; read-out: IC50) [nM] | Drug metabolism (Liver) | IC50 [3] | inhibition [4] [%] | Compound | EC50 (Bile acid receptor) [nM] | Emax [1]
37 | – | – | – | – | CC(NC(=O)c1ccc(C(C)(C)C)cc1)c1ccc(C(=O)O)cc1 (centres undefined) | 76 | 24%
– | 2050 | – | – | – | CC(C)(C)c1ccc(C(=O)NCc2ccc(CO)cc2)cc1 | – | inactive
– | 3500 | – | – | – | CC(C)(C)c1ccc(C(=O)NCc2ccc(N)cc2)cc1 | – | inactive
– | 20000 | – | – | – | CC(C)(C)c1ccc(C(=O)NCc2ccc(CC(=O)O)cc2)cc1 | 6400 | 19%
– | 1200 | – | – | – | CC(C)(C)c1ccc(C(=O)NCc2ccc(C(N)=O)cc2)cc1 | 3800 | 27%
– | – | Metabolite_Detected | – | – | CC(C)(CO)c1ccc(C(=O)NCc2ccc(NS(C)(=O)=O)cc2Cl)cc1 | – | –
– | 1430 | – | – | – | CC(C)(C)c1ccc(C(=O)NCc2ccc(C(=O)O)cc2F)cc1 | 7.8 | 26%
– | 120 | – | – | – | CSc1ccc(CNC(=O)c2ccc(C(C)(C)C)cc2)cc1 | 100 | 33%
19 | – | – | – | – | CN(C)c1ccc(C(=O)NCc2ccc(C(=O)O)cc2)cc1 | – | inactive
– | 137 | – | – | – | CC(C)(C)c1ccc(C(=O)NCc2ccc(S(N)(=O)=O)cc2F)cc1 | 970 | 34%
– | 1900 | – | – | – | CNC(=O)c1ccc(CNC(=O)c2ccc(C(C)(C)C)cc2)cc1 | 340 | 29%
– | 570 | – | – | – | CCOc1ccc(CNC(=O)c2ccc(C(C)(C)C)cc2)cc1 | 160 | 31%
– | 4600 | – | – | – | CN(C)C(=O)c1ccc(CNC(=O)c2ccc(C(C)(C)C)cc2)cc1 | 170 | 17%
– | 280 | – | – | – | CC(C)(C)c1ccc(C(=O)NCc2ccc(S(N)(=O)=O)cc2)cc1 | 1400 | 16%
37 | – | – | – | – | O=C(O)c1ccc(CNC(=O)C2CCCCC2)cc1 | – | inactive
24 | – | – | – | – | Cc1ccc(C(=O)NCc2ccc(C(=O)O)cc2)cc1 | – | 15%
– | 18500 | – | – | – | CC(C)(C)c1ccc(NC(=O)Nc2ccc(C(=O)O)cc2)cc1 | 3800 | 14%
– | 430 | – | – | – | COc1ccc(CNC(=O)c2ccc(C(C)(C)C)cc2)cc1 | 150 | 19%
7 | – | – | – | – | Cc1ccc(C(=O)NCc2ccc(C(=O)O)cc2)c(C)c1 | – | inactive

inhibition [2] [%] | IC50 ([3]; read-out: IC50) [nM] | Drug metabolism (Liver) | IC50 [3] | inhibition [4] [%] | Compound | EC50 (Bile acid receptor) [nM] | Emax [1]
– | 18200 | – | – | – | CC(C)(C)c1ccc(C(=O)NCc2ccc(-c3nnn[nH]3)cc2)cc1 | 120 | 23%
– | 157 | – | – | – | CC(=O)c1ccc(CNC(=O)c2ccc(C(C)(C)C)cc2)cc1 | 100 | 29%
– | 910 | – | – | – | CC(C)(C)c1ccc(C(=O)NCc2ccc(C#N)cc2)cc1 | – | inactive
– | 12700 | – | – | – | CC(=O)NS(=O)(=O)c1ccc(CNC(=O)c2ccc(C(C)(C)C)cc2)cc1 | – | inactive
16 | – | – | – | – | O=C(O)c1ccc(CNC(=O)c2ccccc2)cc1 | – | 12%
– | 1630 | – | – | – | CC(C)(C)c1ccc(C(=O)NCc2ccc(CCC(=O)O)cc2)cc1 | 350 | 16%
– | – | – | Nd(Insoluble) | – | CC(C)Oc1ccc(CNC(=O)c2ccc(C(C)(C)C)cc2)cc1 | 170 | 26%
53 | – | – | – | – | Cc1cc(CNC(=O)c2ccc(C(C)(C)C)cc2)ccc1C(=O)O | 160 | 14%
– | 4200 | – | – | – | CC(C)(C)c1ccc(C(=O)NCc2ccc(C(=O)O)cc2)cc1 | 370 | 13%
– | 220 | – | – | – | C[S+]([O-])c1ccc(CNC(=O)c2ccc(C(C)(C)C)cc2)cc1 (centres undefined) | 1300 | 24%
– | 170 | – | – | – | CC(C)(C)c1ccc(C(=O)NCc2ccc(C(=O)O)cc2Cl)cc1 | 7500 | 25%
– | – | – | – | 59.4 | C[C@@H]1C[C@H]2[C@@H]3CCC4=CC(=O)C=C[C@]4(C)[C@@]3(F)[C@@H](O)C[C@]2(C)[C@@]1(O)C(=O)CO | – | –
19 | – | – | – | – | O=C(O)c1ccc(CNC(=O)c2ccccc2-c2ccccc2)cc1 | – | 22%
– | 10000 | – | – | – | O=C(O)c1ccc(CNC(=O)c2cccc(-c3ccccc3)c2)cc1 | 670 | 14%
– | 10500 | – | – | – | O=C(O)c1ccc(CNC(=O)c2ccc(Cl)c(Cl)c2)cc1 | – | inactive
– | 220 | – | – | – | CC(C)(C)c1ccc(C(=O)NCc2ccc(OC(F)(F)F)cc2)cc1 | 160 | 26%
– | – | Metabolite_Detected | – | – | CC(C)(C)c1ccc(C(=O)NCc2ccc(N)cc2Cl)cc1 | – | –
37 | – | – | – | – | Cc1cccc(C(=O)NCc2ccc(C(=O)O)cc2)c1 | – | inactive
– | 1200 | – | – | – | CC(C)(C)c1ccc(C(=O)NCc2ccc(S(C)(=O)=O)cc2)cc1 | 3800 | 34%

inhibition [2] [%] | IC50 ([3]; read-out: IC50) [nM] | Drug metabolism (Liver) | IC50 [3] | inhibition [4] [%] | Compound | EC50 (Bile acid receptor) [nM] | Emax [1]
– | 510 | – | – | – | CC(C)(C)c1ccc(C(=O)NCc2ccc(C=O)cc2)cc1 | 5300 | 22%
– | 1120 | – | – | – | CC(=O)Nc1ccc(CNC(=O)c2ccc(C(C)(C)C)cc2)cc1 | 2900 | 31%
52 | – | – | – | – | Cc1ccc(C(=O)NCc2ccc(C(=O)O)cc2)cc1C | 320 | 12%
– | 660 | – | – | – | CC(C)(C)c1ccc(C(=O)NCc2ccc(NC(=O)C(F)(F)F)cc2)cc1 | 260 | 20%
45 | – | – | – | – | O=C(O)c1ccc(CNC(=O)c2ccc3ccccc3c2)cc1 | 1360 | 18%
< 3 | – | – | – | – | O=C(O)c1ccc(CNC(=O)C2CCNCC2)cc1 | – | inactive
– | 5040 | – | – | – | COc1cc(C(=O)NCc2ccc(C(=O)O)cc2)ccc1C(C)(C)C | 1200 | 23%
26 | – | – | – | – | CC(C)(C)c1ccc(C(=O)NCc2cccc(C(=O)O)c2)cc1 | 1700 | 14%
– | 650 | – | – | – | CC(C)(C)c1ccc(C(=O)NCc2ccc(NS(C)(=O)=O)cc2)cc1 | 44 | 22%
14 | – | – | – | – | Cc1ccccc1C(=O)NCc1ccc(C(=O)O)cc1 | – | inactive
50 | – | – | – | – | CC(C)(C)c1ccc(C(=O)NCc2ccc(C(=O)O)c(Cl)c2)cc1 | 8.8 | 21%
55 | – | – | – | – | O=C(O)c1ccc(CNC(=O)c2ccc(C(F)(F)F)c(C(F)(F)F)c2)cc1 | – | inactive
– | – | – | – | – | O=C(O)c1ccc(CNC(=O)c2ccc(-c3ccccc3)cc2)cc1 | – | 24%
26 | – | – | – | – | COc1ccc(C(=O)NCc2ccc(C(=O)O)cc2)cc1OC | 370 | 18%
– | 390 | – | – | – | CC(C)(C)c1ccc(C(=O)NCc2ccc(SC(F)(F)F)cc2)cc1 | 0.4 | 19%
– | 19000 | – | – | – | CC(C)(C)c1ccc(C(=O)NCc2ccc(OCC(=O)O)cc2)cc1 | 730 | 21%
– | 20300 | – | – | – | CC(C)(C)c1ccc(C(=O)NCc2ccc(C(=O)O)c(F)c2)cc1 | 140 | 28%
– | 680 | – | – | – | Cc1cc(C(=O)O)ccc1CNC(=O)c1ccc(C(C)(C)C)cc1 | – | inactive
